Blank lines part the entries; values can stand above or below the molecule they belong to.
How the values were obtained:
FmlH (Escherichia coli) = assay: Inhibition of C-terminal 6His-tagged biotinylated FmIH (Escherichia coli CFT073) expressed in Escherichia coli C600 cells incubated for 1 hr
[1] = AUCextra in mouse at 3 mg/kg, iv by LC-MS/MS method; format: ADME, organism-based; settings: in vivo
Outline: (§1)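 Single dose in mice, given 3 mg/kg intravenously or 10 mg/kg orally. Plasma was followed over 8 h, and the mean plasma concentration-time profile was used. Oral bioavailability (%F) was calculated from the IV and PO exposures.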

[2] = Initial plasma concentration in mouse at 3 mg/kg, iv by LC-MS/MS method; format: ADME, organism-based
Outline: as §1

[3] = Tmax in mouse at 10 mg/kg, po by LC-MS/MS method; format: ADME, organism-based; settings: in vivo
Outline: as §1

[4] = Cmax in mouse at 10 mg/kg, po by LC-MS/MS method; format: ADME, organism-based; settings: in vivo
Outline: as §1

[5] = MRT(0 to last) in mouse at 10 mg/kg, po by LC-MS/MS method; format: ADME, organism-based; settings: in vivo
Outline: as §1

[6] = Volume of distribution at steady state in mouse at 3 mg/kg, iv by LC-MS/MS method; format: ADME, organism-based; settings: in vivo, read-out: Vdss
Outline: as §1

[7] = Mean residence time(0 to infinity) in mouse at 3 mg/kg, iv by LC-MS/MS method; format: ADME, organism-based; settings: in vivo
Outline: as §1

[8] = Oral bioavailability in mouse at 10 mg/kg by LC-MS/MS method; format: ADME, organism-based; settings: in vivo
Outline: as §1

[9] = AUMCextra in mouse at 10 mg/kg, po by LC-MS/MS method; format: ADME, organism-based; settings: in vivo
Outline: as §1

[10] = Half life in mouse at 10 mg/kg, po by LC-MS/MS method; format: ADME, organism-based; settings: in vivo
Outline: as §1

[11] = AUC(0 to infinity) in mouse at 10 mg/kg, po by LC-MS/MS method; format: ADME, organism-based; settings: in vivo
Outline: as §1

[12] = AUC(0 to last) in mouse at 3 mg/kg, iv by LC-MS/MS method; format: ADME, organism-based; settings: in vivo
Outline: as §1

[13] = MRT(0 to infinity) in mouse at 10 mg/kg, po by LC-MS/MS method; format: ADME, organism-based; settings: in vivo
Outline: as §1

[14] = Mean residence time(0 to last) in mouse at 3 mg/kg, iv by LC-MS/MS method; format: ADME, organism-based; settings: in vivo
Outline: as §1

[15] = Half-life in mouse at 3 mg/kg, iv by LC-MS/MS method; format: ADME, organism-based; settings: in vivo
Outline: as §1

[16] = Tlast in mouse at 3 mg/kg, iv by LC-MS/MS method; format: ADME, organism-based; settings: in vivo
Outline: as §1

[17] = AUC(0 to last) in mouse at 10 mg/kg, po by LC-MS/MS method; format: ADME, organism-based; settings: in vivo
Outline: as §1

[18] = Clearance in mouse at 3 mg/kg, iv by LC-MS/MS method; format: ADME, organism-based; settings: in vivo
Outline: as §1

[19] = AUMCextra in mouse at 3 mg/kg, iv by LC-MS/MS method; format: ADME, organism-based; settings: in vivo
Outline: as §1

[20] = AUCextra in mouse at 10 mg/kg, po by LC-MS/MS method; format: ADME, organism-based; settings: in vivo
Outline: as §1

[21] = AUCinfinity in mouse at 3 mg/kg, iv by LC-MS/MS method; format: ADME, organism-based; settings: in vivo
Outline: as §1

[22] = Drug concentration in mouse urine at 20 mg/kg, po measured at 24 hrs by HPLC-MS/MS analysis; format: ADME, organism-based; settings: read-out: Ct
Outline: (§2)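 9-week-old C3H/HeN mice, n=5 per dose group, were dosed once by oral gavage. The compound was in 1% methyl cellulose, vortexed, sonicated 20 min, warmed at 50 °C for 10 min and vortexed again just before dosing. Mean urine concentration is reported.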

[23] = Drug concentration in mouse urine at 2 mg/kg, po measured at 24 hrs by HPLC-MS/MS analysis; format: ADME, organism-based; settings: read-out: Ct
Outline: as §2

[24] = Tlast in mouse at 10 mg/kg, po by LC-MS/MS method; format: ADME, organism-based; settings: in vivo
Outline: as §1

SMILES: CC(=O)N[C@H]1[C@H](Oc2cccc(C(F)(F)F)c2-c2cc(F)cc(C#N)c2)O[C@H](CO)[C@H](O)[C@@H]1O
IC50 (FmlH (Escherichia coli)): 2000 nM

SMILES: CC(=O)N[C@H]1[C@H](Oc2cccc(C(F)(F)F)c2-c2ccc(F)cc2F)O[C@H](CO)[C@H](O)[C@@H]1O
IC50 (FmlH (Escherichia coli)): 320 nM

SMILES: CS(=O)(=O)Nc1cccc(-c2ccccc2O[C@@H]2O[C@H](CO)[C@H](O)[C@H](O)[C@H]2O)c1
IC50 (FmlH (Escherichia coli)): 1600 nM

SMILES: CS(=O)(=O)Nc1cccc(-c2ccccc2C[C@@H]2O[C@H](CO)[C@H](O)[C@H](O)[C@H]2F)c1
IC50 (FmlH (Escherichia coli)): 7300 nM

SMILES: CC(=O)N[C@H]1[C@H](Oc2cccc(C(F)(F)F)c2-c2ccc(F)c(NS(C)(=O)=O)c2)O[C@H](CO)[C@H](O)[C@@H]1O
IC50 (FmlH (Escherichia coli)): 890 nM

SMILES: CC(=O)N[C@H]1[C@H](Oc2cccc(C(F)(F)F)c2-c2ccc(F)c(F)c2)O[C@H](CO)[C@H](O)[C@@H]1O
%AUCextra [1]: 1.07%
C0 [2]: 3190 ng/mL
Tmax [3]: 2.64 h
Cmax [4]: 472 ng/mL
MRT last [5]: 3.53 h
Vd [6]: 2.39 L/kg
MRT inf [7]: 1.43 h
bioavailability [8]: 30.7%
AUMC [9]: 5.96%
half-life [10]: 1.8 h
AUC(0-inf) [11]: 1860 ng·h/mL
AUC(0-t) [12]: 1790 ng·h/mL
MRT inf [13]: 3.67 h
MRT last [14]: 1.34 h
half-life [15]: 1.26 h
Tlast [16]: 8 h
AUC(0-t) [17]: 1830 ng·h/mL
clearance [18]: 28 mL/min/kg
AUMC [19]: 7.31%
%AUCextra [20]: 1.64%
AUC(0-inf) [21]: 1810 ng·h/mL
IC50 (FmlH (Escherichia coli)): 240 nM

SMILES: CC(=O)N[C@H]1[C@H](Oc2cccc(C(F)(F)F)c2-c2cccc(CC#N)c2)O[C@H](CO)[C@H](O)[C@@H]1O
IC50 (FmlH (Escherichia coli)): 800 nM

SMILES: CS(=O)(=O)Nc1cccc(-c2ccccc2C[C@@H]2O[C@H](CO)[C@H](O)[C@H](O)[C@H]2O)c1
IC50 (FmlH (Escherichia coli)): 15000 nM

SMILES: CC(=O)N[C@H]1[C@H](Oc2cccc(C(F)(F)F)c2-c2cccc(C(=O)NS(C)(=O)=O)c2)O[C@H](CO)[C@H](O)[C@@H]1O
IC50 (FmlH (Escherichia coli)): 310 nM

SMILES: CC(=O)N[C@H]1[C@H](Oc2cccc(C(F)(F)F)c2-c2cccc(F)c2F)O[C@H](CO)[C@H](O)[C@@H]1O
IC50 (FmlH (Escherichia coli)): 590 nM

SMILES: CC(=O)N[C@@H]1[C@@H](O)[C@@H](O)[C@@H](CO)O[C@H]1C(=O)Nc1ccccc1-c1cccc(NS(C)(=O)=O)c1
IC50 (FmlH (Escherichia coli)): 6900 nM

SMILES: CC(=O)N[C@H]1[C@H](Oc2cccc(C(F)(F)F)c2-c2cc(F)cc(F)c2)O[C@H](CO)[C@H](O)[C@@H]1O
IC50 (FmlH (Escherichia coli)): 6000 nM

SMILES: CC(=O)N[C@H]1[C@H](Oc2cccc(C(F)(F)F)c2-c2cccc(NS(C)(=O)=O)c2)O[C@H](CO)[C@H](O)[C@@H]1O
IC50 (FmlH (Escherichia coli)): 35 nM

SMILES: CC(=O)N[C@H]1[C@H](Oc2cccc(C(F)(F)F)c2-c2cc(C#N)cc(C(F)(F)F)c2)O[C@H](CO)[C@H](O)[C@@H]1O
IC50 (FmlH (Escherichia coli)): 6000 nM

SMILES: COc1cc(-c2c(O[C@@H]3O[C@H](CO)[C@H](O)[C@H](O)[C@H]3NC(C)=O)cccc2C(F)(F)F)cc(C(F)(F)F)c1
IC50 (FmlH (Escherichia coli)): 18000 nM

SMILES: CC(=O)N[C@H]1[C@H](Oc2ccccc2-c2cccc(NS(C)(=O)=O)c2)O[C@H](CO)[C@H](O)[C@@H]1O
IC50 (FmlH (Escherichia coli)): 230 nM

IC50 (FmlH (Escherichia coli)): > 50000 nM
SMILES: CS(=O)(=O)Nc1cccc(-c2ccccc2C[C@@H]2O[C@H](CO)[C@H](O)[C@H](O)[C@H]2[N+](=O)[O-])c1

SMILES: CC(=O)N[C@H]1[C@H](Oc2cccc(C(F)(F)F)c2-c2ccc(F)c(F)c2F)O[C@H](CO)[C@H](O)[C@@H]1O
IC50 (FmlH (Escherichia coli)): 700 nM

SMILES: CC(=O)N[C@H]1[C@H](Oc2cccc(C(F)(F)F)c2-c2cccc(F)c2)O[C@H](CO)[C@H](O)[C@@H]1O
IC50 (FmlH (Escherichia coli)): 480 nM

SMILES: CC(=O)N[C@@H]1[C@@H](O)[C@@H](O)[C@@H](CO)O[C@H]1Cc1ccccc1-c1cccc(NS(C)(=O)=O)c1
IC50 (FmlH (Escherichia coli)): 15000 nM

SMILES: CC(=O)N[C@H]1[C@H](Oc2cccc(C(F)(F)F)c2-c2ccc(F)c(NS(=O)(=O)c3ccccc3)c2)O[C@H](CO)[C@H](O)[C@@H]1O
IC50 (FmlH (Escherichia coli)): 190 nM

SMILES: CC(=O)N[C@H]1[C@H](Oc2cccc(C(F)(F)F)c2-c2ccc3ccn(S(C)(=O)=O)c3c2)O[C@H](CO)[C@H](O)[C@@H]1O
IC50 (FmlH (Escherichia coli)): 600 nM

SMILES: CC(=O)N[C@H]1[C@H](Oc2cccc(C(F)(F)F)c2-c2cccc(N(C)S(=O)(=O)O)c2)O[C@H](CO)[C@H](O)[C@@H]1O
IC50 (FmlH (Escherichia coli)): 2000 nM

SMILES: CC(=O)N[C@H]1[C@H](Oc2cccc(C(F)(F)F)c2-c2ccccc2F)O[C@H](CO)[C@H](O)[C@@H]1O
IC50 (FmlH (Escherichia coli)): 710 nM

SMILES: CC(=O)N[C@H]1[C@H](Oc2cccc(C(F)(F)F)c2-c2ccc(F)cc2)O[C@H](CO)[C@H](O)[C@@H]1O
%AUCextra [1]: 1.9%
concentration at 24 h [22]: 66.3 ng/mL
C0 [2]: 4430 ng/mL
Tmax [3]: 2 h
Cmax [4]: 1480 ng/mL
MRT last [5]: 3.18 h
Vd [6]: 1.42 L/kg
MRT inf [7]: 1.75 h
bioavailability [8]: 52.7%
AUMC [9]: 21.6%
half-life [10]: 1.92 h
AUC(0-inf) [11]: 6560 ng·h/mL
AUC(0-t) [12]: 3660 ng·h/mL
MRT inf [13]: 3.75 h
MRT last [14]: 1.59 h
half-life [15]: 1.47 h
Tlast [16]: 8 h
concentration at 24 h [23]: 15.8 ng/mL
AUC(0-t) [17]: 6070 ng·h/mL
clearance [18]: 13.6 mL/min/kg
AUMC [19]: 10.8%
Tlast [24]: 8 h
%AUCextra [20]: 7.55%
AUC(0-inf) [21]: 3740 ng·h/mL
IC50 (FmlH (Escherichia coli)): 190 nM

SMILES: CC(=O)N[C@H]1[C@H](Oc2cccc(C(F)(F)F)c2-c2cc(F)cc(C(F)(F)F)c2)O[C@H](CO)[C@H](O)[C@@H]1O
IC50 (FmlH (Escherichia coli)): 9000 nM

SMILES: COc1cc(F)cc(-c2c(O[C@@H]3O[C@H](CO)[C@H](O)[C@H](O)[C@H]3NC(C)=O)cccc2C(F)(F)F)c1
IC50 (FmlH (Escherichia coli)): 6000 nM

SMILES: CC(=O)N[C@H]1[C@H](Oc2cccc(C(F)(F)F)c2-c2cccc(CS(C)(=O)=O)c2)O[C@H](CO)[C@H](O)[C@@H]1O
IC50 (FmlH (Escherichia coli)): 450 nM

Source: ChEMBL document CHEMBL5528045, “Discovery of Orally Bioavailable FmlH Lectin Antagonists as Treatment for Urinary Tract Infections” (J Med Chem, 2024)
